{"source": "ChEMBL document CHEMBL3612009", "about": "“Synthesis and structure-activity relationship study of a new series of antiparasitic aryloxyl thiosemicarbazones inhibiting Trypanosoma cruzi cruzain” (Eur J Med Chem, 2015)", "key": {"[1]": {"molecular_target": "Cruzipain (Trypanosoma cruzi) (UniProt P25779)", "sequence (P25779 123-467 limits assumed)": "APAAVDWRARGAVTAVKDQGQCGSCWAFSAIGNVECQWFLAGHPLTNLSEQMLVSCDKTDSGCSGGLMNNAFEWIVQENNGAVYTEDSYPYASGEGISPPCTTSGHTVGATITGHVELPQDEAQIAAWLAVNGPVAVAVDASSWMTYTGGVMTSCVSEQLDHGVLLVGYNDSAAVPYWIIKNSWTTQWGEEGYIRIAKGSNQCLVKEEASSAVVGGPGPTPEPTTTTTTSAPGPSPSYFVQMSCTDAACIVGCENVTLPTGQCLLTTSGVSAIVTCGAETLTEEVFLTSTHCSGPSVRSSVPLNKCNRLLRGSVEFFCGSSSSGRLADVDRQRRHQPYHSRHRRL", "assay": "Inhibition of Trypanosoma cruzi catalytic activity of cruzain using Z-FR-AMC as substrate at 100 uM after 10 mins by fluorescence assay"}, "Trypanosoma cruzi [2]": {"system": "Trypanosoma cruzi", "assay": "Antiparasitic activity against trypomastigotes of Trypanosoma cruzi Y assessed as reduction of parasite count after 24 hrs", "assay_type": "functional"}, "[3]": {"assay": "Selectivity index, ratio of CC50 for mouse L929 cells to IC50 for amastigote and trypomastigote forms of Trypanosoma cruzi Tulahuen", "assay_type": "functional", "procedure,_shortened": "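SI = CC50 in uninfected L-929 fibroblasts (alamarBlue, 96 h) divided by IC50 against intracellular amastigote/trypomastigote forms (beta-galactosidase assay, 7 days).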"}, "Trypanosoma cruzi [4]": {"system": "Trypanosoma cruzi", "assay": "Antiparasitic activity against trypomastigotes of Trypanosoma cruzi Y assessed as induction of parasite death at 5 uM after 24 hrs using propidium iodide staining after 24 hrs by flow cytometry analysis", "assay_type": "functional", "procedure,_shortened": "(§1)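 Y strain trypomastigotes (4x10^5) in RPMI-1640 with 10% FBS, exposed to test agent for 24 h at 37 °C, 5% CO2; then stained with propidium iodide and analysed by flow cytometry, at least 10,000 events. Read-out is % PI-positive cells versus untreated parasites; Triton X-100 as positive control. Two independent experiments, each concentration in duplicate.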"}, "Trypanosoma cruzi [5]": {"system": "Trypanosoma cruzi", "assay": "Antiparasitic activity against trypomastigotes of Trypanosoma cruzi Y assessed as induction of parasite death at 25 uM after 24 hrs using propidium iodide staining after 24 hrs by flow cytometry analysis", "assay_type": "functional", "procedure,_shortened": "as §1"}, "[6]": {"assay": "Cytotoxicity against BALB/c mouse splenocytes assessed as maximum non-toxic concentration by measuring [3H]-thymidine incorporation after 24 hrs by liquid scintillation counting", "assay_type": "cell-based, Splenocyte", "procedure,_shortened": "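BALB/c splenocytes, 5 x 10^6 cells/well, given compounds at 1.23, 3.7, 33.33 and 100 µg/mL, 1% DMSO final, triplicate; 24 h at 37 °C, 5% CO2. Then 1.0 µCi [3H]-thymidine added; cells harvested and counted by liquid scintillation. Highest non-cytotoxic concentration taken from % incorporation.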"}, "Trypanosoma cruzi [7]": {"system": "Trypanosoma cruzi", "assay": "Antitrypanosomal activity against amastigote and trypomastigote forms of Trypanosoma cruzi Tulahuen expressing beta-galactosidase gene infected in mouse L-929 cells assessed as inhibition of parasite growth after 7 days by colorimetric betagalactosidase assay", "assay_type": "functional, organism-based", "conditions": "L929, 168 h"}, "Trypanosoma cruzi [8]": {"system": "Trypanosoma cruzi", "assay": "Antiparasitic activity against trypomastigotes of Trypanosoma cruzi Y assessed as induction of parasite death at 0.5 uM after 24 hrs using propidium iodide staining after 24 hrs by flow cytometry analysis", "assay_type": "functional", "procedure,_shortened": "as §1"}, "Trypanosoma cruzi [9]": {"system": "Trypanosoma cruzi", "assay": "Antiparasitic activity against trypomastigotes of Trypanosoma cruzi Y assessed as induction of parasite death after 24 hrs using propidium iodide staining after 24 hrs by flow cytometry analysis", "assay_type": "functional, organism-based", "procedure,_shortened": "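Y strain trypomastigotes (4x10^5) in RPMI-1640 + 10% FBS exposed to 0.5 or 5.0 µM of each thiosemicarbazone, benznidazole 25 µM, or Triton X-100, for 24 h at 37 °C, 5% CO2. Then PI-stained and read by flow cytometry, at least 10,000 events. Two independent experiments, duplicates.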"}, "[10]": {"assay": "Cytotoxicity against mouse L929 cells assessed as cell viability after 96 hrs by alamarBlue assay", "assay_type": "cell-based", "procedure,_shortened": "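Uninfected L-929 cells at the same cell number and timing as the beta-galactosidase assay; increasing concentrations starting at the T. cruzi IC50, quadruplicate. After 96 h, alamarBlue added; absorbance at 570 and 600 nm read 6 h later. Viability as % reduction versus untreated; CC50 by linear interpolation.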"}, "Trypanosoma cruzi [11]": {"system": "Trypanosoma cruzi", "assay": "Antiparasitic activity against epimastigotes of Trypanosoma cruzi Dm28c assessed as reduction of parasite count after 5 days", "assay_type": "functional", "conditions": "120 h"}, "Trypanosoma cruzi [12]": {"system": "Trypanosoma cruzi", "assay": "Antitrypanosomal activity against amastigote and trypomastigote forms of Trypanosoma cruzi Tulahuen expressing beta-galactosidase gene infected in mouse L-929 cells assessed as inhibition of parasite growth at 100 uM after 7 days by colorimetric betagalactosidase assay", "assay_type": "functional", "conditions": "L929, 168 h"}, "[13]": {"molecular_target": "Cruzipain (Trypanosoma cruzi) (UniProt P25779)", "assay": "Inhibition of Trypanosoma cruzi catalytic activity of cruzain using Z-FR-AMC as substrate at 50 uM after 10 mins by fluorescence assay"}, "Cruzipain": {"molecular_target": "Cruzipain (Trypanosoma cruzi, UniProt P25779)", "sequence (P25779 whole entry)": "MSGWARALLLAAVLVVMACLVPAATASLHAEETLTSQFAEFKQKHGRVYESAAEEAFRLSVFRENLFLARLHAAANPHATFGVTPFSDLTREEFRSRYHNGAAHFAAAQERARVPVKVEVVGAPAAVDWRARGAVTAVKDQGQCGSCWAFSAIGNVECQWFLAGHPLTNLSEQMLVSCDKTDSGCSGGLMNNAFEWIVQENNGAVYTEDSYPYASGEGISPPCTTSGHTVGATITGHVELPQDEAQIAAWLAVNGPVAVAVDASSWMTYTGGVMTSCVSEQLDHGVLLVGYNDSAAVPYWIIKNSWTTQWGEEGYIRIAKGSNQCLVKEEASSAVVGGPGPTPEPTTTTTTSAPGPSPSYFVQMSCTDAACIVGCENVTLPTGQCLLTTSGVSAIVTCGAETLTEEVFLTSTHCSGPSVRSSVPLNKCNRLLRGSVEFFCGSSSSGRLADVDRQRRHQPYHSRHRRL", "assay": "Inhibition of Trypanosoma cruzi catalytic activity of cruzain using Z-FR-AMC as substrate after 10 mins by fluorescence assay"}}, "note": "Activity calls are given as the source filed them. The rule behind the calls is not given here."}
{"smiles": "C/C(=N\\NC(N)=S)C(C)Oc1ccccc1-c1ccccc1", "note": "(stereo not drawn)", "values": [{"measurement": "inhibition", "setting": "[1]", "value": "inactive"}]}
{"smiles": "O=C(Cn1ccnc1[N+](=O)[O-])NCc1ccccc1", "note": "[BENZNIDAZOLE]", "values": [{"measurement": "CC50", "setting": "Trypanosoma cruzi [2]", "value": 6.2, "unit": "µM"}, {"measurement": "Ratio CC50/IC50", "setting": "[3]", "value": 625}, {"measurement": "Activity", "setting": "Trypanosoma cruzi [4]", "value": 4.2, "unit": "%"}, {"measurement": "Activity", "setting": "Trypanosoma cruzi [5]", "value": 56.4, "unit": "%"}]}
{"smiles": "CC(C)c1ccc(OC/C(=N\\NC(N)=S)c2ccc(Br)cc2)cc1", "values": [{"measurement": "CC50", "setting": "Trypanosoma cruzi [2]", "value": 2.9, "unit": "µM"}, {"measurement": "Ratio CC50/IC50", "setting": "[3]", "value": 2}, {"measurement": "MNTC at 24 h", "setting": "[6]", "value": "> 246000", "unit": "nM"}, {"measurement": "Activity", "setting": "Trypanosoma cruzi [4]", "value": 42.2, "unit": "%"}, {"measurement": "IC50", "setting": "Trypanosoma cruzi [7]", "value": 12.3, "unit": "µM"}, {"measurement": "Activity", "setting": "Trypanosoma cruzi [8]", "value": 2.3, "unit": "%"}, {"measurement": "inhibition", "setting": "Trypanosoma cruzi [9]", "value": "Dose-dependent effect"}, {"measurement": "CC50 at 96 h", "setting": "[10]", "value": 24.6, "unit": "µM"}, {"measurement": "IC50", "setting": "Trypanosoma cruzi [11]", "value": 3.8, "unit": "µM"}, {"measurement": "inhibition at 100 µM", "setting": "Trypanosoma cruzi [12]", "value": "> 70", "unit": "%"}, {"measurement": "inhibition", "setting": "[13]", "value": 49.7, "unit": "%"}]}
{"smiles": "NC(=S)N/N=C(\\COc1ccc(F)c(Cl)c1)c1ccc(Br)cc1", "values": [{"measurement": "CC50", "setting": "Trypanosoma cruzi [2]", "value": 1.7, "unit": "µM"}, {"measurement": "Ratio CC50/IC50", "setting": "[3]", "value": 5.3}, {"measurement": "MNTC at 24 h", "setting": "[6]", "value": 2400, "unit": "nM"}, {"measurement": "Activity", "setting": "Trypanosoma cruzi [4]", "value": 34, "unit": "%"}, {"measurement": "IC50", "setting": "Trypanosoma cruzi [7]", "value": 9, "unit": "µM"}, {"measurement": "Activity", "setting": "Trypanosoma cruzi [8]", "value": 2.7, "unit": "%"}, {"measurement": "CC50 at 96 h", "setting": "[10]", "value": 48, "unit": "µM"}, {"measurement": "IC50", "setting": "Trypanosoma cruzi [11]", "value": 3.4, "unit": "µM"}, {"measurement": "inhibition at 100 µM", "setting": "Trypanosoma cruzi [12]", "value": "> 70", "unit": "%"}, {"measurement": "IC50", "setting": "Cruzipain", "value": 0.07, "unit": "µM"}, {"measurement": "inhibition", "setting": "[13]", "value": 93.7, "unit": "%"}]}
{"smiles": "CC(=O)Nc1ccc(OC(C)/C(C)=N/NC(N)=S)cc1", "note": "(stereo not drawn)", "values": [{"measurement": "inhibition", "setting": "[1]", "value": "inactive"}]}
